Experimental data published in ChEMBL document CHEMBL1123422, “1-Ethyl-7-[3-[(ethylamino)methyl]-1-pyrrolidinyl]-6,8-difluoro-1,4- dihydro-4-oxo-3-quinoline-carboxylic acid. New quinolone antibacterial with potent gram-positive activity” (1986).
Converted amounts (≈) assume the structure as drawn.

How the values were obtained:
Klebsiella pneumoniae [1] = experiment: (§1) Compound was tested for inhibition of the gram-negative organism Klebsiella pneumoniae MGH-2; assay type: functional
Procedure, shortened: (§2)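 MICs read in standard microdilution (microtitration) format against a panel of 10 bacterial organisms; values in µg/mL.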

Escherichia coli [2] = experiment: (§3) Compound was tested for inhibition of the gram-negative organism Escherichia coli H560; assay type: functional; procedure, shortened: as §2
Staphylococcus aureus [3] = experiment: (§4) Compound was tested for inhibition of the […] organism […] UC-76.; assay type: functional; procedure, shortened: as §2
Pseudomonas aeruginosa [4] = experiment: (§5) Compound was tested for inhibition of the gram-negative organism Pseudomonas aeruginosa UI-18; assay type: functional; procedure, shortened: as §2
Mus musculus [5] = experiment: Compound was evaluated for protective dose against the Escherichia coli vogel lethal infection following sc administration in mouse; assay type: functional; details: read-out: PD50
Procedure, shortened: (§6)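 Acute lethal systemic infection in female Charles River CD-1 mice (18–22 g), challenged intraperitoneally with an estimated 100 median lethal dose in 5% hog gastric mucin. Single doses in a twofold rising series were given with the challenge, sc as aqueous solution or po by gavage in 5% gum acacia. PD50 (mg/kg) was estimated by log probit from survival of eight mice per dose.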

Mus musculus [6] = experiment: Compound was evaluated for protective dose against the Streptococcus pneumoniae SV-1 lethal infection following po administration; assay type: functional; details: read-out: PD50
Procedure, shortened: (§7)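 Female Charles River CD-1 mice (18–22 g) were challenged intraperitoneally with an estimated 100 median lethal dose in tryptic soy broth. Single doses, in a twofold rising series, were given at the same time as challenge: subcutaneously as aqueous solution, or orally by gavage in 5% gum acacia. Survival in groups of eight mice per dose gave PD50 (mg/kg) by log probit.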

Escherichia coli [7] = experiment: (§8) Compound was tested for inhibition of the gram-negative organism Escherichia coli vogel; assay type: functional; procedure, shortened: as §2
Mus musculus [8] = experiment: Compound was evaluated for protective dose against Streptococcus pneumoniae SV-1 lethal infection following sc administration; assay type: functional; details: read-out: PD50; procedure, shortened: as §7
Mus musculus [9] = experiment: Compound was evaluated for protective dose against the Escherichia coli vogel lethal infection following peroral administration in mouse; assay type: functional; details: po, read-out: PD50; procedure, shortened: as §6
Staphylococcus aureus [10] = experiment: (§9) Compound was tested for inhibition of the […] organism […] H228.; assay type: functional; procedure, shortened: as §2
Mus musculus [11] = experiment: Compound was evaluated for protective dose against the […] UC-76 lethal infection following po administration in mouse; assay type: functional; details: read-out: PD50; procedure, shortened: as §6
Providencia rettgeri [12] = experiment: (§10) Compound was tested for inhibition of the gram-negative organism Providencia rettgeri H1771; assay type: functional; procedure, shortened: as §2
Mus musculus [13] = experiment: Compound was evaluated for protective dose against the […] UC-76 lethal infection following sc administration in mouse; assay type: functional; details: read-out: PD50; procedure, shortened: as §6
Enterococcus faecalis [14] = experiment: (§11) Compound was tested for inhibition of the […] organism Streptococcus faecalis MGH-2; assay type: functional; procedure, shortened: as §2
Streptococcus pyogenes [15] = experiment: (§12) Compound was tested for inhibition of the […] organism Streptococcus pyogenes C203.; assay type: functional; procedure, shortened: as §2
Enterobacter cloacae = experiment: Compound was tested for inhibition of the gram-negative organism […] HA 2646; assay type: functional
[16] = molecular target: DNA gyrase (Escherichia coli) (UniProt P0AES6+P0AES4); experiment: Inhibition of DNA gyrase of Escherichia coli H560 cells
Procedure, shortened: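 DNA gyrase purified from Escherichia coli H560 cells. Cleavage assay: drug-gyrase-DNA complex denatured, converting closed circular DNA to linear DNA. Linear DNA resolved by gel electrophoresis and stained with ethidium bromide. Value is the minimum drug concentration (µg/mL) giving linear DNA at an intensity relative to oxolinic acid at 10 µg/mL. Aqueous drug stocks made up in 0.1 N NaOH or KOH.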

Streptococcus pneumoniae [17] = experiment: (§13) Compound was tested for inhibition of the […] organism Streptococcus pneumoniae SV-1; assay type: functional; procedure, shortened: as §2
Streptococcus pneumoniae [18] = experiment: as §13; assay type: functional; remark: listed apart in the source
Escherichia coli [19] = experiment: as §3; assay type: functional; remark: listed apart in the source
Streptococcus pyogenes [20] = experiment: as §12; assay type: functional; remark: listed apart in the source
Staphylococcus aureus [21] = experiment: as §4; assay type: functional; remark: listed apart in the source
Providencia rettgeri [22] = experiment: as §10; assay type: functional; remark: listed apart in the source
Escherichia coli [23] = experiment: as §8; assay type: functional; remark: listed apart in the source
Klebsiella pneumoniae [24] = experiment: as §1; assay type: functional; remark: listed apart in the source
Escherichia coli [25] = experiment: Compound was tested for inhibition of target enzyme DNA gyrase obtained from Escherichia coli H560 cells; assay type: functional
Procedure, shortened: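 Gyrase isolated from E. coli H560 cells. Drug-gyrase-DNA complex denatured, and closed circular DNA converted to linear DNA. Linear DNA resolved by gel electrophoresis and stained with ethidium bromide. Value is the minimum drug concentration (µg/mL) giving linear DNA at an intensity relative to oxolinic acid at 10 µg/mL. Aqueous drug stocks made in 0.1 N NaOH or KOH.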

Pseudomonas aeruginosa [26] = experiment: as §5; assay type: functional; remark: listed apart in the source
Enterococcus faecalis [27] = experiment: as §11; assay type: functional; remark: listed apart in the source
Staphylococcus aureus [28] = experiment: as §9; assay type: functional; remark: listed apart in the source

SMILES | MIC (Klebsiella pneumoniae [1]) [µg/mL] | MIC (Escherichia coli [2]) [µg/mL] | MIC (Staphylococcus aureus [3]) [µg/mL] | MIC (Pseudomonas aeruginosa [4]) [µg/mL] | ED50 (Mus musculus [5]) [mg/kg] | ED50 (Mus musculus [6]) [mg/kg] | MIC (Escherichia coli [7]) [µg/mL] | ED50 (Mus musculus [8]) [mg/kg] | ED50 (Mus musculus [9]) [mg/kg] | MIC (Staphylococcus aureus [10]) [µg/mL] | ED50 (Mus musculus [11]) [mg/kg] | MIC (Providencia rettgeri [12]) [µg/mL] | ED50 (Mus musculus [13]) [mg/kg] | MIC (Enterococcus faecalis [14]) [µg/mL] | MIC (Streptococcus pyogenes [15]) [µg/mL] | MIC (Enterobacter cloacae) [µg/mL] | Min concentration [16] [µg/mL] | further results
CCn1cc(C(=O)O)c(=O)c2cc(F)c(N3CCN(C)CC3)cc21 [PEFLOXACIN] | 0.05 (≈ 0.15 µM) | 0.1 (≈ 0.3 µM) | 0.1 (≈ 0.3 µM) | 0.4 (≈ 1.2 µM) | 1.6 | 200 | 0.025 (≈ 0.075 µM) | 96 | 2.8 | 0.2 (≈ 0.6 µM) | 9.5 | 0.05 (≈ 0.15 µM) | 3.7 | 0.8 (≈ 2.4 µM) | 0.8 (≈ 2.4 µM) |  |  | 
CCNCC1CCN(c2c(F)cc3c(=O)c(C(=O)O)cn(CC)c3c2F)C1 (centres undefined) [MERAFLOXACIN] | 0.2 (≈ 0.527 µM) | 0.1 (≈ 0.264 µM) | 0.05 (≈ 0.132 µM) | 1.6 (≈ 4.22 µM) | 1.7 | 20 | 0.1 (≈ 0.264 µM) | 4.4 | 12 | 0.1 (≈ 0.264 µM) | 2.8 | 0.4 (≈ 1.05 µM) | 1.6 | 0.1 (≈ 0.264 µM) | 0.1 (≈ 0.264 µM) | 0.2 (≈ 0.527 µM) | 2.5 | MIC (Streptococcus pneumoniae [17]): 0.1 µg/mL (≈ 0.264 µM)
CCn1cc(C(=O)O)c(=O)c2cc(F)c(N3CCC(CN)C3)cc21 (centres undefined) | 3.1 (≈ 9.3 µM) | 0.4 (≈ 1.2 µM) | 0.05 (≈ 0.15 µM) | 1.6 (≈ 4.8 µM) | 25 |  | 0.8 (≈ 2.4 µM) |  | > 100 | 1.6 (≈ 4.8 µM) | > 50 | 6.3 (≈ 18.9 µM) | 6 | 0.8 (≈ 2.4 µM) | 0.2 (≈ 0.6 µM) | 1.6 (≈ 4.8 µM) | 3 | MIC (Streptococcus pneumoniae [17]): 0.2 µg/mL (≈ 0.6 µM)
CCn1cc(C(=O)O)c(=O)c2ccc(C)nc21 [NALIDIXIC ACID] | 6.3 (≈ 27.1 µM) | 6.3 (≈ 27.1 µM) | 25 (≈ 108 µM) | > 100 | 26 | > 100 | 3.1 (≈ 13.3 µM) | > 100 | 45 | 100 (≈ 431 µM) | > 100 | 6.3 (≈ 27.1 µM) | > 100 | > 100 | > 100 | 6.3 (≈ 27.1 µM) | 50 | 
CCn1cc(C(=O)O)c(=O)c2cc3c(cc21)OCO3 [OXOLINIC ACID] | 0.2 (≈ 0.766 µM) | 0.2 (≈ 0.766 µM) | 0.8 (≈ 3.06 µM) | 6.3 (≈ 24.1 µM) | 9 |  | 0.2 (≈ 0.766 µM) |  | 17 | 1.6 (≈ 6.12 µM) | > 100 | 0.1 (≈ 0.383 µM) | 63 | 12.5 (≈ 47.9 µM) | > 100 | 0.4 (≈ 1.53 µM) | 10 | 
CCn1cc(C(=O)O)c(=O)c2cc(F)c(N3CCNCC3)cc21 [NORFLOXACIN] |  |  |  |  | 1 | 150 |  | > 100 | 4 |  | 23 |  | 15 |  |  | 0.1 (≈ 0.313 µM) |  | MIC (Streptococcus pneumoniae [18]): 1.6 µg/mL (≈ 5.01 µM); MIC (Escherichia coli [19]): 0.1 µg/mL (≈ 0.313 µM); MIC (Streptococcus pyogenes [20]): 0.8 µg/mL (≈ 2.51 µM); MIC (Staphylococcus aureus [21]): 0.05 µg/mL (≈ 0.157 µM); MIC (Providencia rettgeri [22]): 0.025 µg/mL (≈ 0.0783 µM); MIC (Escherichia coli [23]): 0.025 µg/mL (≈ 0.0783 µM); MIC (Klebsiella pneumoniae [24]): 0.05 µg/mL (≈ 0.157 µM); MIC (Escherichia coli [25]): 1 µg/mL (≈ 3.13 µM); MIC (Pseudomonas aeruginosa [26]): 0.2 µg/mL (≈ 0.626 µM); MIC (Enterococcus faecalis [27]): 1.6 µg/mL (≈ 5.01 µM); MIC (Staphylococcus aureus [28]): 0.8 µg/mL (≈ 2.51 µM)
CC1COc2c(N3CCN(C)CC3)c(F)cc3c(=O)c(C(=O)O)cn1c23 (centres undefined) [OFLOXACIN] | 0.1 (≈ 0.277 µM) |  | 0.1 (≈ 0.277 µM) | 0.4 (≈ 1.11 µM) | 0.8 | 68 | 0.1 (≈ 0.277 µM) | 38 | 2 |  | 11 | 0.2 (≈ 0.553 µM) | 5 | 0.8 (≈ 2.21 µM) | 0.8 (≈ 2.21 µM) | 0.1 (≈ 0.277 µM) | 5 | 
